Data as given in ChEMBL document CHEMBL2380287, “PEG mediated synthesis and pharmacological evaluation of some fluoro substituted pyrazoline derivatives as antiinflammatory and analgesic agents” (2013).

tested on: Rattus norvegicus; assay: Analgesic activity in rat at 25 mg/kg, po after 60 mins by radiant heat tail flick method relative to control; type: functional; conditions: 1 h
Method in brief: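 Rats, six per group, were dosed orally at 25 mg/kg. Analgesia was measured at 60 min by the radiant heat tail flick method and expressed as percentage analgesia. Animals were kept on a 12/12 h light/dark cycle with free access to water and standard pellet diet.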

Compound	inhibition in vivo at 25 mg/kg
CC(=O)N1N=C(c2ccc(F)cc2)CC1c1cn(-c2ccccc2)nc1-c1ccc(F)cc1 (stereo not given)	43%
CC(=O)N1N=C(c2ccc(F)cc2)CC1c1cn(-c2ccccc2)nc1-c1ccc(Cl)cc1 (stereo not given)	44%
CC(=O)N1N=C(c2ccc(F)cc2)CC1c1cn(-c2ccccc2)nc1-c1ccc(Br)cc1 (stereo not given)	71%
CC(=O)N1N=C(c2ccc(F)cc2)CC1c1cn(-c2ccccc2)nc1-c1ccc(C)cc1 (stereo not given)	110%
COc1ccc(-c2nn(-c3ccccc3)cc2C2CC(c3ccc(F)cc3)=NN2C(C)=O)cc1 (stereo not given)	66%
CC(=O)N1N=C(c2ccc(F)cc2)CC1c1cn(-c2ccccc2)nc1-c1cccc([N+](=O)[O-])c1 (stereo not given)	109%
CC(=O)N1N=C(c2ccc(F)cc2)CC1c1cn(-c2ccccc2)nc1-c1ccccc1 (stereo not given)	35%
Fc1ccc(C2=NN(c3ccccc3)C(c3cn(-c4ccccc4)nc3-c3ccc(F)cc3)C2)cc1 (stereo not given)	41%
Fc1ccc(C2=NN(c3ccccc3)C(c3cn(-c4ccccc4)nc3-c3ccc(Cl)cc3)C2)cc1 (stereo not given)	43%
Fc1ccc(C2=NN(c3ccccc3)C(c3cn(-c4ccccc4)nc3-c3ccc(Br)cc3)C2)cc1 (stereo not given)	71%
Cc1ccc(-c2nn(-c3ccccc3)cc2C2CC(c3ccc(F)cc3)=NN2c2ccccc2)cc1 (stereo not given)	110%
COc1ccc(-c2nn(-c3ccccc3)cc2C2CC(c3ccc(F)cc3)=NN2c2ccccc2)cc1 (stereo not given)	66%
O=[N+]([O-])c1cccc(-c2nn(-c3ccccc3)cc2C2CC(c3ccc(F)cc3)=NN2c2ccccc2)c1 (stereo not given)	108%
Fc1ccc(C2=NN(c3ccccc3)C(c3cn(-c4ccccc4)nc3-c3ccccc3)C2)cc1 (stereo not given)	35%
CC(=O)Oc1ccccc1C(=O)O [ASPIRIN]	119%
